{"source": "ChEMBL document CHEMBL5346886", "about": "(Eur J Med Chem, 2023)", "key": {"[1]": {"test_system": "Murine hepatitis virus", "test": "Antiviral activity against murine hepatitis virus-A59 infected in BALB/c mouse assessed as alleviation of lymphocytes infiltration in lungs at 200 mg/kg, po administered once daily one hour post infection and measured after 3 days by H&E staining based analysis", "format": "functional, organism-based", "conditions": "time 3.0 day", "summary_of_the_method": "(§1)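 In male BALB/c mice (3–4 weeks), MHV-A59 was given intranasally (30 μL, TCID50 = 10−7.125/100 μL). Oral dosing once daily in a Cremophor EL/PBS/DMSO vehicle began at 1 hpi and lasted four days. At 3 dpi, lungs and livers from 4 mice per group were fixed in zinc formalin and paraffin-embedded. Sections of about 4 μm were stained with H&E and examined at 200× and 400×.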"}, "[2]": {"test_system": "Transmissible gastroenteritis virus", "test": "Antiviral activity against Transmissible gastroenteritis virus infected in ST cells assessed as reduction in viral copy pre-infected with cells for 1 hrs followed by compound addition and measured after 48 hrs by RT-qPCR analysis", "format": "functional, organism-based", "conditions": "Alphacoronavirus 1, ST", "summary_of_the_method": "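CRFK cells (CCoV, FIPV) or ST cells (TGEV) were grown in DMEM with 10% FBS at 37 °C, 5% CO2. At 80% confluence they were washed in serum-free medium and infected at MOI 0.01 for 1 h at 37 °C. Compounds were then added at 0.1–100 μmol/L, with DMSO as blank. After 48 h, cells and supernatants were analysed by qRT-PCR. Inhibition came from viral copy number, and EC50 from curve fitting.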"}, "[3]": {"test_system": "Murine hepatitis virus", "test": "Antiviral activity against murine hepatitis virus-A59 infected in BALB/c mouse assessed as reduction in IL-1beta production in liver at 10 to 100 mg/kg, po administered once daily one hour post infection and measured after 3 days by ELISA analysis", "format": "functional, organism-based", "conditions": "dose 10-100 mg/kg, time 3.0 day", "summary_of_the_method": "(§2)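 MHV-A59 was inoculated intranasally into male BALB/c mice (30 μL, TCID50 = 10−7.125/100 μL), with oral dosing once daily from 1 hpi for four days. At 3 dpi, 0.1 g lung or liver from 4 mice per group was homogenized in 0.9 mL water at 4 °C and centrifuged. Supernatant IFN-β was read by ELISA; TNF-α, IFN-γ, IL-1β, IL-6 and CXCL10 by multi-analyte kit, with OD 450 nm against standards.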"}, "[4]": {"test": "Drug metabolism in Sprague-Dawley rat assessed as hydrolysis-mediated ibuprofen metabolite formation at 5 mg/kg, iv administered as single dose and measured after 24 hrs by LC-MS/MS analysis", "format": "ADME, organism-based", "conditions": "in vivo"}, "[5]": {"test_system": "Murine hepatitis virus", "test": "Antiviral activity against murine hepatitis virus-A59 infected in BALB/c mouse assessed as reduction in mortality at 10 to 200 mg/kg, po administered once daily one hour post infection and measured after 23 days", "format": "functional, organism-based", "conditions": "dose 10-200 mg/kg, time 23.0 day", "summary_of_the_method": "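After intranasal MHV-A59 inoculation (30 μL, TCID50 = 10−7.125/100 μL), 3–4-week-old male BALB/c mice received oral drug or vehicle once daily from 1 hpi for four days, 12 per group. The remaining mice were monitored daily for body weight, clinical signs and death until 23 dpi; survival curves were plotted.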"}, "[6]": {"test": "Drug distribution in BALB/c mouse liver assessed as hydrolyzed ibuprofen metabolite at 200 mg/kg, po administered as single dose and measured after 1 hrs by LC-MS/MS analysis", "format": "ADME, organism-based", "conditions": "in vivo"}, "[7]": {"test_system": "Murine hepatitis virus", "test": "Antiviral activity against murine hepatitis virus-A59 infected in BALB/c mouse model of acute liver injury assessed as reduction in plasma AST level at 10 to 200 mg/kg, po administered once daily one hour post infection and measured after 3 days", "format": "functional, organism-based", "conditions": "dose 10-200 mg/kg, time 3.0 day", "summary_of_the_method": "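Male BALB/c mice were infected intranasally with MHV-A59 (30 μL, TCID50 = 10−7.125/100 μL) and dosed orally once daily from 1 hpi for four days in 15% Cremophor EL/82.5% PBS/2.5% DMSO. At 3 dpi, blood from 4 euthanized mice per group was left to clot at room temperature and centrifuged. Serum ALT and AST were measured on a clinical chemistry analyzer.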"}, "[8]": {"test_system": "Murine hepatitis virus", "test": "Antiviral activity against murine hepatitis virus-A59 infected in BALB/c mouse assessed as survival rate at 10 mg/kg, po administered once daily one hour post infection and measured after 23 days relative to control", "format": "functional", "conditions": "Murine coronavirus, A59, 552 h, time 23 day", "summary_of_the_method": "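Male SPF BALB/c mice (3–4 weeks) were anaesthetised with isoflurane and given 30 μL MHV-A59 intranasally (TCID50 = 10−7.125/100 μL) in PBS. Oral dosing once daily in 15% Cremophor EL/82.5% PBS/2.5% DMSO began at 1 hpi and ran for four days, at 10, 50 or 200 mg/kg. There were 12 mice per group, with 4 culled at 3 dpi. Body weight, clinical signs and death were recorded daily to 23 days.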"}, "[9]": {"test_system": "Murine hepatitis virus", "test": "Antiviral activity against murine hepatitis virus-A59 infected in BALB/c mouse assessed as alleviation of interstitial pneumonia in lungs at 200 mg/kg, po administered once daily one hour post infection and measured after 3 days by H&E staining based analysis", "format": "functional, organism-based", "conditions": "time 3.0 day", "summary_of_the_method": "as §1"}, "[10]": {"test": "Stability in human plasma assessed as half-life", "format": "ADME, cell-free"}, "[11]": {"test": "Drug distribution in BALB/c mouse lung assessed as hydrolyzed GS-441524 metabolite at 200 mg/kg, po administered as single dose and measured after 1 hrs by LC-MS/MS analysis", "format": "ADME, organism-based", "conditions": "in vivo"}, "[12]": {"test_system": "Murine hepatitis virus", "test": "Antiviral activity against murine hepatitis virus-A59 infected in po dosed BALB/c mouse assessed as inhibition of viral replication in liver administered once daily one hour post infection and measured after 3 days by qRT-PCR analysis", "format": "functional, organism-based", "conditions": "dose 10-200 mg/kg, time 3.0 day", "summary_of_the_method": "(§3)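 SPF male BALB/c mice aged 3–4 weeks were put under isoflurane and inoculated intranasally with 30 μL MHV-A59 (TCID50 = 10−7.125/100 μL) in PBS. Oral dosing once daily in 15% Cremophor EL/82.5% PBS/2.5% DMSO started at 1 hpi and ran for four days; groups had 12 mice. At 3 dpi, 4 mice per group were killed and lung and liver M-gene copies measured by qRT-PCR.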"}, "[13]": {"test_system": "Murine hepatitis virus", "test": "Antiviral activity against murine hepatitis virus-A59 infected in BALB/c mouse assessed as reduction in IFN-gamma production in liver at 10 to 100 mg/kg, po administered once daily one hour post infection and measured after 3 days by ELISA analysis", "format": "functional, organism-based", "conditions": "dose 10-100 mg/kg, time 3.0 day", "summary_of_the_method": "as §2"}, "[14]": {"test_system": "Murine hepatitis virus", "test": "Antiviral activity against murine hepatitis virus-A59 infected in BALB/c mouse assessed as inhibition of viral titer in liver at 10 to 200 mg/kg, po administered once daily one hour post infection and measured after 3 days by qRT-PCR analysis", "format": "functional, organism-based", "conditions": "dose 10-200 mg/kg, time 3.0 day", "summary_of_the_method": "as §3"}, "[15]": {"test": "Drug distribution in BALB/c mouse plasma assessed as hydrolyzed ibuprofen metabolite at 200 mg/kg, po administered as single dose and measured after 1 hrs by LC-MS/MS analysis", "format": "ADME, organism-based", "conditions": "in vivo"}, "[16]": {"test_system": "Murine hepatitis virus", "test": "Antiviral activity against murine hepatitis virus-A59 infected in BALB/c mouse assessed as remission of hepatocyte necrosis at 200 mg/kg, po administered once daily one hour post infection and measured after 3 days by H&E staining based analysis", "format": "functional, organism-based", "conditions": "time 3.0 day", "summary_of_the_method": "as §1"}, "[17]": {"test_system": "Murine hepatitis virus", "test": "Antiviral activity against murine hepatitis virus-A59 infected in BALB/c mouse assessed as reduction in IFN-beta production in lungs at 200 mg/kg, po administered once daily one hour post infection and measured after 3 days by ELISA analysis", "format": "functional, organism-based", "conditions": "time 3.0 day", "summary_of_the_method": "as §2"}, "[18]": {"test_system": "Murine hepatitis virus", "test": "Antiviral activity against murine hepatitis virus-A59 infected in po dosed BALB/c mouse assessed as inhibition of viral replication in lungs administered once daily one hour post infection and measured after 3 days by qRT-PCR analysis", "format": "functional, organism-based", "conditions": "dose 10-200 mg/kg, time 3.0 day", "summary_of_the_method": "as §3"}}, "note": "Activity calls are given as the source filed them. No cut-off for these calls is given here."}
{"smiles": "CC(C)Cc1ccc(C(C)C(=O)OC[C@H]2O[C@@](C#N)(c3ccc4c(N)ncnn34)[C@H](O)[C@@H]2O)cc1", "note": "(stereo partly drawn)", "values": [{"measurement": "Activity", "setting": "[1]", "value": "Active"}, {"measurement": "EC50", "setting": "[2]", "value": 3.78, "unit": "µM"}, {"measurement": "Activity", "setting": "[3]", "value": "Active"}, {"measurement": "Drug metabolism", "setting": "[4]", "value": "Metabolite_Detected"}, {"measurement": "Activity", "setting": "[5]", "value": "Active"}, {"measurement": "Drug uptake", "setting": "[6]", "value": "Active"}, {"measurement": "Activity", "setting": "[7]", "value": "Active"}, {"measurement": "survival at 10 mg/kg", "setting": "[8]", "value": 100, "unit": "%"}, {"measurement": "Activity", "setting": "[9]", "value": "Active"}, {"measurement": "t1/2", "setting": "[10]", "value": 4.4173, "unit": "h"}, {"measurement": "Drug uptake", "setting": "[11]", "value": "Active"}, {"measurement": "Activity", "setting": "[12]", "value": "Dose-Dependent Effect"}, {"measurement": "Activity", "setting": "[13]", "value": "Active"}, {"measurement": "Activity", "setting": "[14]", "value": "Active"}, {"measurement": "Drug uptake", "setting": "[15]", "value": "Active"}, {"measurement": "Activity", "setting": "[16]", "value": "Active"}, {"measurement": "Activity", "setting": "[17]", "value": "Active"}, {"measurement": "Activity", "setting": "[18]", "value": "Dose-Dependent Effect"}]}
